High-throughput results deposited in PubChem by several laboratories.
S1P1 ag pot – S1P1 (human) agonism or agonism potentiation; activation, % at 9.5 µM; S1P1 CRE-bla cells, forskolin, beta-lactamase FRET, potentiator mode; S1P1 agonist co-added at EC20, 2 nM; 100% = saturating reference agonist, 0% = basal; AID 449; P21453; hit rate 0.57% among 56,000;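 active means activation above a cutoff set at the mean activation of all tested compounds plus 3 SD, cut at about 54% in these data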;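 further: forskolin at 4 µM as EC80 and the EC20 agonist is SEW2871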
Spn DPM-DC inh – S. pneumoniae DPM-DC inhibition. purified DPM-DC, PK/LDH coupled NADH fluorescence. calls only at 10 µM. hit rate 0.49% among 65,000. AID 556;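 active means the 320 compounds with the highest percent inhibition in the single-dose primary screen, excluding strongly autofluorescent ones, cut at about 32% in these data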;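 further: kinetic rate of NADH fluorescence loss reporting ADP formed by the decarboxylase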
Spn MK inh – S. pneumoniae mevalonate kinase inhibition | inhibition, % at 10 µM | hit rate 0.48% among 65,000 | AID 555 | purified MK, PK/LDH-coupled NADH absorbance 340 nm;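 active means ranked among the strongest by inhibition in the single 10 µM screen, a fixed top-ranked set picked for dose follow-up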
Spn PMK inh – S. pneumoniae PMK inhibition | purified PMK, PK/LDH-coupled NADH absorbance 340 nm | AID 539 | inhibition, % at 10 µM | hit rate 0.49% among 65,000;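 active means top-ranked compounds by inhibition in the single 10 µM screen, taking a fixed number of the strongest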
S1P3 ag – agonists of human S1P3 receptor; activation, % at 4.5 µM; S1P3 NFAT-BLA reporter cells, agonism, FRET ratio; relative to 1 µM S1P, basal subtracted; hit rate 0.1% among 60,000; Q99500;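 active means activation above the screen-wide mean plus 3 SD, cut at about 4.5% in these data, passing the limit was not always enough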
Target sequence (Q99500 whole entry, looked up): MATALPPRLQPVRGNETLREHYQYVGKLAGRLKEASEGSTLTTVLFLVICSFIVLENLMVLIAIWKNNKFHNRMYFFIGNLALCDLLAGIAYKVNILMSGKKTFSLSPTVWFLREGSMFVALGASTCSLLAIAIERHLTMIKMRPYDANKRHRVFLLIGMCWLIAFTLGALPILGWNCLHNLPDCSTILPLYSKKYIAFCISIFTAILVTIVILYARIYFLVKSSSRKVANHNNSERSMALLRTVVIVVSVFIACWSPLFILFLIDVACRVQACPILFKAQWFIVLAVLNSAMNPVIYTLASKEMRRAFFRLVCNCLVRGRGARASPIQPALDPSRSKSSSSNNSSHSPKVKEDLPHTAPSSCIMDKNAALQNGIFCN
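Measure – % activation relative to 1 µM S1P (100%), per plate · System – stable CHO line with human S1P3, Gα16, NFAT-BLA reporter · Timing – cells plated overnight, compound 4 h 37 °C, substrate 2 h RT · Technique – fluorescent BLA substrate, ex 405 nm, em 460/535 nm ratio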
Hsp90 block – displaces geldanamycin probe from tumor Hsp90. P07900. NCI-N417 lysate Hsp90, Cy3B-geldanamycin FP displacement. hit rate 0.35% among 64,000. inhibition, % at 30 µM;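 active means inhibition above 50%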
Numbers stand for hits; – = inactive; · = no result given; + = active, no number. Rows were chosen to be rich in hits. Some 2.2% of all compounds tested hit in one or more screens of this group.

SMILES	S1P1 ag pot	Spn DPM-DC inh	Spn MK inh	Spn PMK inh	S1P3 ag	Hsp90 block
CC(C)c1ccc2oc(-c3ccc(NC(=O)c4ncn[nH]4)cc3)nc2c1	–	·	–	–	–	–
O=C(Nc1ccc(-c2noc(CCc3ccccc3)n2)cc1)c1cccnc1	94	–	–	–	–	–
CC(=O)Nc1cccc(NC(=O)CSc2nnnn2Cc2ccccc2)c1	–	+	·	–	–	–
c1ccc(-c2nnc(N3CCOCC3)nc2-c2ccccc2)cc1	–	–	–	–	31	–
O=C(/C=C/c1ccc(O)c(O)c1)OCCc1ccccc1	·	·	·	·	·	90
OCC(CO)(CO)N=Cc1c(O)ccc2ccccc12	–	–	–	–	–	–
CCNc1nc(NC(C)(C)C)nc(N(C#N)CC)n1	–	–	–	25	–	–
CCCC(=O)N1CCN(c2ccc(NC(=O)c3cc4ccccc4o3)cc2Cl)CC1	66	–	–	–	–	–
C=CCn1cnc2c(c1=O)c1nc3ccccc3nc1n2-c1ccc(Cl)cc1	–	–	–	–	–	–
CCn1cc(C(=O)O)c(=O)c2ccc(Cc3ccccc3)nc21	·	·	·	·	·	–
O=C(Nc1ccccc1C(=O)N1CCOCC1)c1ccncc1	–	–	–	–	–	–
CC1=C2C(CCS2(=O)=O)CC2(C1)C(=O)OC(C)(C)OC2=O (stereo not drawn)	–	–	–	–	–	–
O=C(Nc1ccc2nn(-c3ccccc3)nc2c1)c1ccc(Br)o1	–	+	–	–	–	–
CCCCCn1c(=NC(C)=O)c(C#N)cc2c(=O)n3ccccc3nc21	–	·	–	–	–	–
O=C(NCCCN1CCOCC1)c1cc2ccccc2oc1=O	–	–	–	–	–	–
COc1ccc(-c2nn(C)c(=O)c3ccccc23)cc1CNC(=O)CN1CCOCC1	–	–	–	–	–	–
N[C@@H](COP(=O)(O)O)C(=O)O	·	·	·	·	·	–
COc1ccc(CCNc2ncnc3c2oc2ccccc23)cc1OC	116	–	–	–	–	–
CN(C)Cc1cc(CCNC(=O)c2ccc(Cl)cc2)ccc1O	–	–	–	–	–	–
O=C(CSc1nnc(-c2ccccc2)c(-c2ccccc2)n1)N1CCOCC1	–	–	–	–	–	–
C/C(N)=C(/C#N)C(=O)CSc1nnc(Nc2c(C)cccc2C)s1	–	–	–	–	–	–
CCc1cc2c(=O)c(-c3nc4ccccc4n3C)c(C)oc2c(CN2CCN(C)CC2)c1O	–	+	–	–	–	–
O=C(Nc1ccccc1OC(F)F)c1ccc(Br)o1	·	–	–	–	–	–
CCCn1c(CN2CCN(c3cccc(Cl)c3)CC2)nc2c1c(=O)n(C)c(=O)n2C	135	–	–	–	–	–
O=C(CSc1nnc(-c2cccs2)o1)c1cccs1	–	–	–	–	–	–
SMILES	S1P1 ag pot	Spn DPM-DC inh	Spn MK inh	Spn PMK inh	S1P3 ag	Hsp90 block
O=C(c1ccco1)N1CCN(Cc2ccccc2C(F)(F)F)CC1	–	–	48	–	–	–
N[C@H](CCC(=O)NCS(=O)(=O)O)C(=O)O	·	·	·	·	·	–
Cc1ccc(S(=O)(=O)N2CCN(Cc3ccccc3C(F)(F)F)CC2)cc1	–	–	44	–	–	–
N#CC(Cc1ccc(O)c(O)c1)C(=O)N1CCc2ccccc21 (stereo not drawn)	·	·	·	·	·	81
COc1cccc(/C=N/n2c(C)nc3ccccc32)c1OC	–	–	–	–	–	–
CC(=O)Nc1ccc(CN2CCN(c3cccc(C(F)(F)F)c3)CC2)cc1	–	–	43	–	–	–
COc1cc(C)c(S(=O)(=O)NCc2cccs2)cc1C	–	–	–	–	–	–
c1cnc2c(c1)ccc1cccnc12	·	·	·	·	·	–
O=c1c[n+]([O-])c2ccccc2n1OCc1c(F)cccc1F	–	–	–	12	–	–
COc1ccccc1NC(=O)CSc1ncnc2c1oc1ccccc12	–	–	–	–	–	–
CCOC(=O)c1cn2c3c(c(F)c(F)c(F)c3c1=O)SC(N1CCCC1)=N2	–	–	–	–	–	–
COc1ccccc1CN(Cc1cc2cc(C)ccc2[nH]c1=O)Cc1nnnn1CC1CCCO1 (stereo not drawn)	–	–	–	–	–	–
CC1Cc2ccccc2N1C(=O)CSc1nnc(-c2ccc(S(=O)(=O)N3CCCC3)cc2)o1 (stereo not drawn)	–	–	–	–	–	–
CCOc1ccc2[nH]c(=O)c(C(c3nnnn3CC3CCCO3)N3CCc4ccccc4C3)cc2c1 (stereo not drawn)	–	–	–	28	–	–
CCCC(=O)Nc1ccc2oc(-c3ccncc3)nc2c1	–	·	–	–	–	–
O=C(c1ccccc1)C(CCC(CN1CCOCC1)C(=O)c1ccccc1)CN1CCOCC1 (stereo not drawn)	93	–	·	–	–	–
CC1CC(C)CN(c2nc3c(c(=O)n(C)c(=O)n3C)n2C)C1 (stereo not drawn)	–	–	–	–	–	–
Nc1ccc2ncccc2c1	–	–	–	–	–	70
O=C(Nc1ccc2c(c1)OCCO2)C1CCCN(S(=O)(=O)c2cccnc2)C1 (stereo not drawn)	–	–	–	–	–	–
O=S(=O)(c1ccccc1)N1CCN(Cc2ccccc2C(F)(F)F)CC1	–	–	–	–	–	–
O=C(CC1Oc2ccc(Cl)cc2NC1=O)NC1CCCCCC1 (stereo not drawn)	–	–	–	–	–	–
Cc1nnc(SCC(=O)N2CCC(c3noc4ccc(F)cc34)CC2)s1	69	–	–	–	–	–
O=S(=O)(c1ccc(S(=O)(=O)N2CCN3CCCC3C2)cc1)N1CCCC1 (stereo not drawn)	–	–	–	–	–	–
Clc1ccc(OCCN2CCN(c3ncnc4sccc34)CC2)cc1	115	–	–	–	–	–
O=C(CN1C(=O)CCC1=O)Nc1nc(-c2ccc(Cl)s2)cs1	–	–	–	–	–	–
SMILES	S1P1 ag pot	Spn DPM-DC inh	Spn MK inh	Spn PMK inh	S1P3 ag	Hsp90 block
Cc1ccc(OCC(=O)N2CCC(N3CCCCCC3)CC2)cc1	–	–	41	–	–	–
CNC(=O)OCc1cnc2ccc(OC)cc2c1COC(=O)NC	·	·	·	·	·	–
CCOC(=O)c1sc(NC(=O)CSc2nnc(-c3ccc(OC)cc3)n2CCOC)nc1C	–	–	–	–	–	85
CCS(=O)(=O)N1CCC(C(=O)NC2CCCCCCC2)CC1	–	–	–	–	–	–
COc1ccc(-n2c(NC(=O)c3ccco3)c(C#N)c3nc4ccccc4nc32)cc1	–	+	–	–	–	–
COc1cc2c(cc1OC)CN(Cc1ccc(OC)c(C)c1OC)CC2	–	–	46	–	–	–
O=C(O)CCC/C=C\C[C@@H]1[C@@H](/C=C/[C@H](O)C2Cc3ccccc3C2)[C@@H](F)C[C@@H]1O	·	·	·	·	·	–
